Results published in ChEMBL document CHEMBL3351588, “Design, synthesis and biological evaluation of N-alkyl or aryl substituted isoindigo derivatives as potential dual cyclin-dependent kinase 2 (CDK2)/glycogen synthase kinase 3β (GSK-3β) phosphorylation inhibitors” (Eur J Med Chem, 2014).
The source made the active and inactive calls. No cut-off for these calls is given here.

Experiments:
K562 [1] = assay: Induction of cell cycle arrest in human K562 cells assessed as accumulation at G0/G1 phase at 20 uM after 24 hrs by propidium iodide staining based flow cytometry (reference value: 36.14%); assay type: functional
K562 [2] = assay: Induction of cell cycle arrest in human K562 cells assessed as accumulation at S phase at 20 uM after 24 hrs by propidium iodide staining based flow cytometry (reference value: 44.90%); assay type: functional
K562 [3] = assay: Induction of cell cycle arrest in human K562 cells assessed as accumulation at G2/M phase at 30 uM after 24 hrs by propidium iodide staining based flow cytometry (reference value: 18.96%); assay type: functional
K562 [4] = assay: Induction of apoptosis in human K562 cells assessed as viable cells level at 5 uM after 24 hrs by Annexin V-FITC/propidium iodide staining based flow cytometry (reference value: 97.64%); assay type: functional
In short: (§1)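 K562 cells exposed for 24 h or 48 h to 0, 5.0, 10.0, 15.0, 20.0 or 30.0 µM; vehicle DMSO 0.5% v/v. Cells stained with FITC-Annexin V, then counterstained with PI, and analysed by FACScan flow cytometry. Quadrants: Annexin V−/PI− viable; Annexin V+/PI− early apoptotic; Annexin V+/PI+ late apoptotic/necrotic.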

K562 [5] = assay: Induction of apoptosis in human K562 cells assessed as necrotic cells level at 10 uM after 24 hrs by Annexin V-FITC/propidium iodide staining based flow cytometry (reference value: 0.0%); assay type: functional; in short: as §1
K562 [6] = assay: Induction of apoptosis in human K562 cells assessed as viable cells level at 15 uM after 24 hrs by Annexin V-FITC/propidium iodide staining based flow cytometry (reference value: 97.64%); assay type: functional; in short: as §1
K562 [7] = assay: Induction of apoptosis in human K562 cells assessed as viable cells level at 20 uM after 24 hrs by Annexin V-FITC/propidium iodide staining based flow cytometry (reference value: 97.64%); assay type: functional; in short: as §1
K562 [8] = assay: Induction of apoptosis in human K562 cells assessed as early apoptotic cells level at 20 uM after 24 hrs by Annexin V-FITC/propidium iodide staining based flow cytometry (reference value: […]); assay type: functional
K562 [9] = assay: Induction of apoptosis in human K562 cells assessed as late apoptotic cells level at 20 uM after 24 hrs by Annexin V-FITC/propidium iodide staining based flow cytometry (reference value: 0.79%); assay type: functional; in short: as §1
K562 [10] = assay: Induction of apoptosis in human K562 cells assessed as viable cells level at 30 uM after 24 hrs by Annexin V-FITC/propidium iodide staining based flow cytometry (reference value: 97.64%); assay type: functional; in short: as §1
K562 [11] = assay: Induction of apoptosis in human K562 cells assessed as early apoptotic cells level at 30 uM after 24 hrs by Annexin V-FITC/propidium iodide staining based flow cytometry (reference value: […]); assay type: functional
K562 [12] = assay: Induction of apoptosis in human K562 cells assessed as viable cells level at 5 uM after 48 hrs by Annexin V-FITC/propidium iodide staining based flow cytometry (reference value: 99.21%); assay type: functional; in short: as §1
K562 [13] = assay: Induction of apoptosis in human K562 cells assessed as early apoptotic cells level at 5 uM after 48 hrs by Annexin V-FITC/propidium iodide staining based flow cytometry (reference value: 0.24%); assay type: functional; in short: as §1
K562 [14] = assay: Induction of apoptosis in human K562 cells assessed as late apoptotic cells level at 5 uM after 48 hrs by Annexin V-FITC/propidium iodide staining based flow cytometry (reference value: 0.54%); assay type: functional; in short: as §1
K562 [15] = assay: Induction of apoptosis in human K562 cells assessed as necrotic cells level at 5 uM after 48 hrs by Annexin V-FITC/propidium iodide staining based flow cytometry (reference value: 0.01%); assay type: functional; in short: as §1
K562 [16] = assay: Induction of apoptosis in human K562 cells assessed as early apoptotic cells level at 10 uM after 48 hrs by Annexin V-FITC/propidium iodide staining based flow cytometry (reference value: 0.24%); assay type: functional; in short: as §1
K562 [17] = assay: Induction of apoptosis in human K562 cells assessed as late apoptotic cells level at 10 uM after 48 hrs by Annexin V-FITC/propidium iodide staining based flow cytometry (reference value: 0.54%); assay type: functional; in short: as §1
K562 [18] = assay: Induction of apoptosis in human K562 cells assessed as necrotic cells level at 10 uM after 48 hrs by Annexin V-FITC/propidium iodide staining based flow cytometry (reference value: 0.01%); assay type: functional; in short: as §1
K562 [19] = assay: Induction of apoptosis in human K562 cells assessed as viable cells level at 15 uM after 48 hrs by Annexin V-FITC/propidium iodide staining based flow cytometry (reference value: 99.21%); assay type: functional; in short: as §1
K562 [20] = assay: Induction of apoptosis in human K562 cells assessed as viable cells level at 20 uM after 48 hrs by Annexin V-FITC/propidium iodide staining based flow cytometry (reference value: 99.21%); assay type: functional; in short: as §1
K562 [21] = assay: Induction of apoptosis in human K562 cells assessed as necrotic cells level at 20 uM after 48 hrs by Annexin V-FITC/propidium iodide staining based flow cytometry (reference value: 0.01%); assay type: functional; in short: as §1
K562 [22] = assay: Induction of apoptosis in human K562 cells assessed as early apoptotic cells level at 30 uM after 48 hrs by Annexin V-FITC/propidium iodide staining based flow cytometry (reference value: 0.24%); assay type: functional; in short: as §1
K562 [23] = assay: Induction of apoptosis in human K562 cells assessed as necrotic cells level at 30 uM after 48 hrs by Annexin V-FITC/propidium iodide staining based flow cytometry (reference value: 0.01%); assay type: functional; in short: as §1
K562 [24] = assay: Reduction in cyclin A protein expression in human K562 cells at 5 to 30 uM after 24 hrs by Western blotting method; assay type: functional, cell-based
K562 [25] = assay: Cytotoxicity against human K562 cells after 48 hrs by SRB assay; assay type: functional, cell-based; conditions: K562, 48 h
In short: (§2)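 Cells seeded at 5 × 10³ per well and allowed to attach for 12 h, then exposed to a range of drug concentrations in their own medium for 48 h. Fixed with ice-cold TCA for 1 h at 4 °C, washed, then stained with 0.4% SRB for 30 min at room temperature. IC50 is the mean of three independent experiments.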

[26] = Cytotoxicity against human HCT116 cells after 48 hrs by SRB assay; assay type: functional, cell-based; conditions: HCT-116, 48 h; in short: as §2
A549 = assay: Cytotoxicity against human A549 cells after 48 hrs by SRB assay; assay type: functional, cell-based; conditions: A549, 48 h; in short: as §2
K562 [27] = assay: Induction of cell morphological changes in human K562 cells assessed as nuclei compaction at 5 to 30 uM after 24 hrs by Hoechst 33342/propidium iodide staining based inverted fluorescence microscopy; assay type: functional
In short: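 Cells treated for 24 h with 5.0–30.0 μM or with 0.5% DMSO, then collected and washed with PBS. Stained with Hoechst 33342 (5.0 μg/mL, 10 min, 37 °C), then with PI (10.0 μg/mL, 10 min, room temperature, dark). Nuclei scored by fluorescence microscopy as condensed/bright, fragmented, or PI-positive.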

K562 [28] = assay: Induction of cell cycle arrest in human K562 cells assessed as accumulation at G0/G1 phase at 10 uM after 24 hrs by propidium iodide staining based flow cytometry (reference value: 36.14%); assay type: functional
K562 [29] = assay: Induction of cell cycle arrest in human K562 cells assessed as accumulation at G2/M phase at 10 uM after 24 hrs by propidium iodide staining based flow cytometry (reference value: 18.96%); assay type: functional
K562 [30] = assay: Induction of cell cycle arrest in human K562 cells assessed as accumulation at G0/G1 phase at 5 uM after 24 hrs by propidium iodide staining based flow cytometry (reference value: 36.14%); assay type: functional

## COc1ccc(N2C(=O)/C(=C3/C(=O)Nc4ccccc43)c3ccccc32)cc1
K562 [1]
  Activity: 32.01%
K562 [2]
  Activity: 56.34%
K562 [3]
  Activity: 11.8%
K562 [4]
  Activity: 96.21%
K562 [5]
  Activity: 0.01%
K562 [6]
  Activity: 90.17%
K562 [7]
  Activity: 72.9%
K562 [8]
  Activity: 14.44%
K562 [9]
  Activity: 12.65%
K562 [10]
  Activity: 56.98%
K562 [11]
  Activity: 23%
K562 [12]
  Activity: 97.78%
K562 [13]
  Activity: 1.46%
K562 [14]
  Activity: 0.76%
K562 [15]
  Activity: 0%
K562 [16]
  Activity: 1.68%
K562 [17]
  Activity: 1.39%
K562 [18]
  Activity: 0.02%
K562 [19]
  Activity: 95.68%
K562 [20]
  Activity: 82.42%
K562 [21]
  Activity: 0.51%
K562 [22]
  Activity: 19.3%
K562 [23]
  Activity: 1.3%
K562 [24]
  inhibition: Dose-dependent effect
K562 [25]
  IC50: 7.8 µM
[26]
  IC50: > 200 µM
A549
  IC50: 31.9 µM
K562 [27]
  Activity: Active
K562 [28]
  Activity: 34.81%
K562 [29]
  Activity: 14.31%
K562 [30]
  Activity: 37.16%
